Measured values reported in ChEMBL document CHEMBL1152882, “Optimization of novel di-substituted cyclohexylbenzamide derivatives as potent 11 beta-HSD1 inhibitors” (Bioorg Med Chem Lett, 2009).

Assays:
[1] = Metabolic stability in rat liver microsomes assessed as compound turnover after 30 mins; format: ADME, Microsome; conditions: read-out: Activity
[2] = Metabolic stability in human liver microsomes assessed as compound turnover after 30 mins; format: ADME, Microsome; conditions: read-out: Activity
HeLa = test: Cytotoxicity against human HeLa cells after 72 hrs by alamar blue assay
[3] = target: T1, Nuclear receptor subfamily 1 group I member 2 (Homo sapiens, UniProt O75469); test: Activation of human PXR expressed in human HepG2 cells at 2 uM by luciferase reporter gene assay relative to rifampin; format: cell-based; conditions: hepg2, 2 µM
T1 sequence (O75469 whole entry): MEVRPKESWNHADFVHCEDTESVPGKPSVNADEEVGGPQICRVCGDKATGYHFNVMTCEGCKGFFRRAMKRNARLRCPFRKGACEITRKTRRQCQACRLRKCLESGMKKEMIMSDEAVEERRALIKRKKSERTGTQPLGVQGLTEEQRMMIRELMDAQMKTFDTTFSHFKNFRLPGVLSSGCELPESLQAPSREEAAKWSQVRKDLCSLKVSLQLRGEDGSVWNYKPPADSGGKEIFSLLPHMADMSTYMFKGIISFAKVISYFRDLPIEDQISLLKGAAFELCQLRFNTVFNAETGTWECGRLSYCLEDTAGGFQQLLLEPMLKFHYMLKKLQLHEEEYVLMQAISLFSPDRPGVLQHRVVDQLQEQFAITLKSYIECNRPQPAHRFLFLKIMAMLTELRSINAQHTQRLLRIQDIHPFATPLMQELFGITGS
In short: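 Transactivation was measured in HepG2 cells transfected with a luciferase reporter construct driven by human PXR cDNA. Luciferase activity was read by chemiluminescence and expressed as percent of the rifampin control.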

[4] = target: 11-beta-hydroxysteroid dehydrogenase 1 (Homo sapiens, UniProt P28845); test: Inhibition of FLAG-tagged full length human 11beta-HSD1 expressed in baculovirus-infected Trichoplusia ni Hi5 cells assessed as reduction of [3H]cortisone to [3H]cortisol by scintillation proximity assay in presence of NADPH; format: cell-based, BTI-TN-5B1-4
11-beta-hydroxysteroid dehydrogenase 1 (Homo sapiens, UniProt P28845), sequence (P28845 whole entry): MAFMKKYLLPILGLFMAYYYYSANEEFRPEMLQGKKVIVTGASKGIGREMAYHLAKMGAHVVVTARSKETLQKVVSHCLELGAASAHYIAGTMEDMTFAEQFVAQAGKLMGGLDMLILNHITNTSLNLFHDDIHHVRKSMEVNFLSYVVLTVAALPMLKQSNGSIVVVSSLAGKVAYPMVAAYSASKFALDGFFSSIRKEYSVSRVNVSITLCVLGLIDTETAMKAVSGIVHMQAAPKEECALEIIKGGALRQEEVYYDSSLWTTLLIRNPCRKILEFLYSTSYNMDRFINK

[5] = Bioavailability in rat at 0.7 mg/kg, iv and 2 mg/kg, po; format: ADME, organism-based; conditions: in vivo
In short: (§1)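 Single-dose PK: intravenous dose 0.5 or 0.7 mg/kg (footnotes a, b), oral dose 2.0 mg/kg. Reported parameters are iv clearance (L/h/kg), Vdss (L/kg), oral AUC and % oral bioavailability.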

[6] = Clearance in rat at 0.7 mg/kg, iv and 2 mg/kg, po; format: ADME, organism-based; conditions: in vivo; in short: as §1
[7] = Volume of distribution at steady state in rat at 0.7 mg/kg, iv and 2 mg/kg, po; format: ADME, organism-based; conditions: in vivo, read-out: Vdss; in short: as §1
[8] = AUC in rat at 2 mg/kg, po; format: ADME, organism-based; parameters: dose 2 mg/kg, route oral; conditions: plasma; in short: as §1
[9] = AUC in cynomolgus monkey at 2 mg/kg, po; format: ADME, organism-based, Macaca fascicularis; parameters: dose 2 mg/kg, route oral; conditions: plasma; in short: as §1
[10] = Volume of distribution at steady state in cynomolgus monkey at 0.5 mg/kg, iv and 2 mg/kg, po; conditions: in vivo, read-out: Vdss
[11] = Clearance in cynomolgus monkey at 0.5 mg/kg, iv and 2 mg/kg, po; conditions: in vivo
[12] = Bioavailability in cynomolgus monkey at 0.5 mg/kg, iv and 2 mg/kg, po; conditions: in vivo
Cynomolgus monkey = test: cells; conditions: Macaca fascicularis, Adipose tissue
[13] = target: 11-beta-hydroxysteroid dehydrogenase 1 (Rattus norvegicus, UniProt P16232); test: Inhibition of rat 11beta-HSD1
11-beta-hydroxysteroid dehydrogenase 1 (Rattus norvegicus, UniProt P16232), sequence (P16232 whole entry): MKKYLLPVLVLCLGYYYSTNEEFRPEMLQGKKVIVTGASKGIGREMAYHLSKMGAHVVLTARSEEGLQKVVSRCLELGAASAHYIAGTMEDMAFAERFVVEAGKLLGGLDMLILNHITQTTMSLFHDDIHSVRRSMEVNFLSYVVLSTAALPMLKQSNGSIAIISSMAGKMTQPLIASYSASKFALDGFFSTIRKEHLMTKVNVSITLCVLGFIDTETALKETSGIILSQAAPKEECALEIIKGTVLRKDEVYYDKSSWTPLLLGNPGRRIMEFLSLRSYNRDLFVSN
In short: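 Biochemical assay using baculovirus-produced recombinant full-length rat 11β-HSD1 with NADPH as cofactor. Substrate is [3H]cortisone. The [3H]-cortisol formed is captured by anti-cortisol monoclonal antibody SPA beads and quantified by scintillation. IC50 is from dose-response curve fitting of at least duplicate samples.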

[14] = Clearance in cynomolgus monkey at 0.5 mg/kg, iv and 2 mg/kg, po; format: ADME, organism-based, Macaca fascicularis; conditions: in vivo; in short: as §1
Rattus norvegicus = test: Inhibition of 11beta-HSD1 in epididymal fat tissue of po dosed Sprague-Dawley rat assessed as reduction in [3H]cortisol production after 2 hrs by scintillation proximity assay; conditions: Adipose tissue
[15] = Volume of distribution at steady state in rat at 0.5 mg/kg, iv and 2 mg/kg, po; format: ADME, organism-based; conditions: in vivo, read-out: Vdss; in short: as §1
[16] = Fraction unbound in human serum by ultracentrifugation assay; format: ADME, cell-free
In short: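 Human protein binding was measured with separation by ultracentrifugation and reported as fraction unbound.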

[17] = Bioavailability in cynomolgus monkey at 0.5 mg/kg, iv and 2 mg/kg, po; format: ADME, organism-based, Macaca fascicularis; conditions: in vivo; in short: as §1
[18] = Tmax in po dosed Sprague-Dawley rat; format: ADME, organism-based; conditions: in vivo
[19] = Bioavailability in rat at 0.5 mg/kg, iv and 2 mg/kg, po; format: ADME, organism-based; conditions: in vivo; in short: as §1
[20] = Clearance in rat at 0.5 mg/kg, iv and 2 mg/kg, po; format: ADME, organism-based; conditions: in vivo; in short: as §1
[21] = Volume of distribution at steady state in cynomolgus monkey at 0.5 mg/kg, iv and 2 mg/kg, po; format: ADME, organism-based, Macaca fascicularis; conditions: in vivo, read-out: Vdss; in short: as §1

C[C@@](O)(c1ccc(C(=O)N(C2CC2)[C@H]2CC[C@](C#N)(c3ccccn3)CC2)cc1)C(F)(F)F
metabolised at 0.5 h [1]: 14%
metabolised at 0.5 h [2]: < 5%
IC50 (HeLa): > 10000 nM
Activity [3]: 7.6%

C[C@@](O)(c1ccc(C(=O)N(C2CC2)[C@H]2CC[C@@](C#N)(c3ccccn3)CC2)cc1)C(F)(F)F
metabolised at 0.5 h [1]: 95%
metabolised at 0.5 h [2]: 6.9%
IC50 (HeLa): > 10000 nM
Activity [3]: 6.3%

C[C@](O)(c1ccc(C(=O)N(C2CC2)[C@H]2CC[C@H](c3cccnc3)CC2)cc1)C(F)(F)F
IC50 [4]: 1.7 nM
metabolised at 0.5 h [2]: < 5%
IC50 (HeLa): 2500 nM
Activity [3]: 2.2%

C[C@](O)(c1ccc(C(=O)N(C2CC2)[C@H]2CC[C@@H](c3cccnc3)CC2)cc1)C(F)(F)F
IC50 [4]: 1.6 nM
metabolised at 0.5 h [2]: 94%
IC50 (HeLa): > 10000 nM
Activity [3]: 38%

C[C@](O)(c1ccc(C(=O)N(C2CC2)[C@H]2CC[C@](C#N)(c3ccc(C#N)cc3)CC2)cc1)C(F)(F)F
metabolised at 0.5 h [1]: < 5%
metabolised at 0.5 h [2]: 6.8%
IC50 (HeLa): > 10000 nM
Activity [3]: < 5%

C[C@](O)(c1ccc(C(=O)N(C2CC2)[C@H]2CC[C@](C#N)(c3cccnc3)CC2)cc1)C(F)(F)F
metabolised at 0.5 h [1]: 35%
metabolised at 0.5 h [2]: < 5%
IC50 (HeLa): > 10000 nM
Activity [3]: < 5%

C[C@](O)(c1ccc(C(=O)N(C2CC2)[C@H]2CC[C@](O)(c3ccccc3)CC2)cc1)C(F)(F)F
metabolised at 0.5 h [1]: < 5%
metabolised at 0.5 h [2]: < 5%
IC50 (HeLa): 5100 nM
Activity [3]: < 5%

C[C@](O)(c1ccc(C(=O)N(C2CC2)[C@H]2CC[C@@](C)(O)CC2)cc1)C(F)(F)F
metabolised at 0.5 h [1]: < 5%
metabolised at 0.5 h [2]: < 5%
IC50 (HeLa): > 10000 nM
Activity [3]: < 5%

C[C@](O)(c1ccc(C(=O)N(C2CC2)[C@H]2CC[C@@H](c3ccc(C#N)cc3)CC2)cc1)C(F)(F)F
IC50 [4]: 4.9 nM
metabolised at 0.5 h [2]: 33%
IC50 (HeLa): > 10000 nM
Activity [3]: 75%

C[C@](O)(c1ccc(C(=O)N(C2CC2)[C@H]2CC[C@](O)(c3cccnc3)CC2)cc1)C(F)(F)F
metabolised at 0.5 h [1]: < 5%
metabolised at 0.5 h [2]: < 5%
IC50 (HeLa): > 10000 nM
Activity [3]: < 5%

C[C@](O)(c1ccc(C(=O)N(C2CC2)[C@H]2CC[C@H](c3ccccc3)CC2)cc1)C(F)(F)F
metabolised at 0.5 h [2]: < 5%
IC50 (HeLa): > 10000 nM
Activity [3]: 31%

C[C@](O)(c1ccc(C(=O)N(C2CC2)[C@H]2CC[C@](O)(CC3CC3)CC2)cc1)C(F)(F)F
metabolised at 0.5 h [1]: 43%
metabolised at 0.5 h [2]: 10%
IC50 (HeLa): 2800 nM
Activity [3]: 5.9%

C[C@](O)(c1ccc(C(=O)N(C2CC2)[C@H]2CC[C@H](c3ccc(C#N)cc3)CC2)cc1)C(F)(F)F
IC50 [4]: 0.76 nM
metabolised at 0.5 h [2]: < 5%
IC50 (HeLa): 1100 nM
Activity [3]: 11%

CC(C)[C@]1(O)CC[C@@H](N(C(=O)c2ccc([C@](C)(O)C(F)(F)F)cc2)C2CC2)CC1
metabolised at 0.5 h [1]: 69%
metabolised at 0.5 h [2]: 10%
IC50 (HeLa): > 10000 nM
Activity [3]: < 3.4%

C[C@](O)(c1ccc(C(=O)N(C2CC2)[C@H]2CC[C@@](O)(c3ccccc3)CC2)cc1)C(F)(F)F
metabolised at 0.5 h [1]: > 95%
metabolised at 0.5 h [2]: 15%
IC50 (HeLa): > 10000 nM
Activity [3]: < 5%

C[C@](O)(c1ccc(C(=O)N(C2CC2)[C@H]2CC[C@](O)(c3ccccn3)CC2)cc1)C(F)(F)F
metabolised at 0.5 h [1]: < 5%
metabolised at 0.5 h [2]: < 5%
IC50 (HeLa): > 10000 nM
Activity [3]: 6.1%

C[C@](O)(c1ccc(C(=O)N(C2CC2)[C@H]2CC[C@](C#N)(c3ccccc3)CC2)cc1)C(F)(F)F
metabolised at 0.5 h [1]: 6%
metabolised at 0.5 h [2]: < 5%
IC50 (HeLa): > 10000 nM
Activity [3]: < 5%

C[C@](O)(c1ccc(C(=O)N(C2CC2)[C@H]2CC[C@](C#N)(C3CC3)CC2)cc1)C(F)(F)F
bioavailability [5]: 40%
clearance [6]: 3.17 mL/min/kg
Vd [7]: 2.2 L/kg
AUC [8]: 4100 ng·h/mL
metabolised at 0.5 h [1]: < 10%
AUC [9]: 1000 ng·h/mL
metabolised at 0.5 h [2]: < 10%
IC50 (HeLa): > 10000 nM
Vd [10]: 1.9 L/kg
Activity [3]: < 5%
clearance [11]: 1.55 mL/min/kg
bioavailability [12]: 5%

C[C@](O)(c1ccc(C(=O)N(C2CC2)[C@H]2CC[C@](O)(C3CC3)CC2)cc1)C(F)(F)F
IC50 (Cynomolgus monkey): 640 nM
IC50 [13]: 244 nM
clearance [14]: 1.83 mL/min/kg
ED50 (Rattus norvegicus): 10 mg/kg
AUC [8]: 8900 ng·h/mL
Vd [15]: 2.7 L/kg
fraction unbound [16]: 0.12
bioavailability [17]: 43%
Tmax [18]: 2 h
metabolised at 0.5 h [1]: 7.4%
AUC [9]: 4700 ng·h/mL
metabolised at 0.5 h [2]: < 5%
IC50 (HeLa): > 10000 nM
bioavailability [19]: 76%
clearance [20]: 4 mL/min/kg
Activity [3]: < 5%
Vd [21]: 1.5 L/kg
